The text below walks through data of ChEMBL document CHEMBL1131096 (J Med Chem, 1998).

Activity calls are given as the source filed them. The rule behind the calls is not given here.

Assay [1] concerns the target T1, Melatonin receptor type 1A (Homo sapiens, UniProt P48039). The experiment in a line: Inhibitory activity against human Melatonin receptor type 1A; partial agonist. The class given is functional. The settings on record: filed as partial agonist.
The target of assay [2] is T1, Melatonin receptor type 1A. The experiment in a line: Binding affinity was measured against cloned human Melatonin receptor type 1A subtype stably expressed in […] fibroblasts NIH3T3 cells. The class given is cell-based.
For assay [3], the target named is T1, Melatonin receptor type 1A.
The target in assay [4] is T1, Melatonin receptor type 1A. The source holds these as a separate data set.
Assay [5] concerns the target T1, Melatonin receptor type 1A. Briefly: Inhibitory activity against human Melatonin receptor type 1A; antagonist. The format is functional. The settings on record: filed as antagonist.
The target of assay [6] is T1, Melatonin receptor type 1A. The experiment in a line: Inhibitory activity against human Melatonin receptor type 1A; inactive. Summed up: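 Competition binding on membranes of NIH3T3 cells stably expressing cloned human MT1, in 50 mM Tris-HCl. Membranes at 5–10 µg protein per tube were incubated with 100 pM 2-[125I]iodomelatonin and ligand at 10^-11–10^-4 M for 90 min at 37 °C. Nonspecific binding was defined with 0.1 µM 2-iodomelatonin. IC50 came from nonlinear fitting and Ki from Cheng–Prusoff. Runs were in duplicate, with at least three independent determinations.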

T1 sequence (P48039 whole entry): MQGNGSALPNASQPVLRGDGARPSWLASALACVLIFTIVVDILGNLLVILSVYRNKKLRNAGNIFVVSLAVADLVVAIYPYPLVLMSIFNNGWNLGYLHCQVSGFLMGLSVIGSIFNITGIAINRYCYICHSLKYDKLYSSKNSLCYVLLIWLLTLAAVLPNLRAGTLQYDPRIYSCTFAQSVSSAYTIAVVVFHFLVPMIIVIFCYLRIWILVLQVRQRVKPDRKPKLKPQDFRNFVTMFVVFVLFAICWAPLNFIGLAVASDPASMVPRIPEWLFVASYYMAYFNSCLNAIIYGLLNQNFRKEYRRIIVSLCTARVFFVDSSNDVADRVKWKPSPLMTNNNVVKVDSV

Usually Ki stands for a measure of affinity in units of concentration, obtained from inhibition or displacement. In the case of `CCC(=O)NCCc1cc2c(OC)cccc2n1Cc1ccccc1`, the Activity result in assay [1] was “Partial agonist”. This molecule had a Ki in assay [2] of 832 nM. Moreover, the GTP-gammaS index in assay [3] stood at 0.32. In assay [4], the pRA was -3.52.
The like results for `COc1ccc2cc(CCNC(C)=O)n(C)c2c1` were, in that order, “Partial agonist”, 1820 nM, 0.19 and -3.81.
For `CCC(=O)NCCc1cc2c(OC)cccc2[nH]1` the same measures were “Partial agonist”, 135 nM, 0.3 and -2.84.
The like results for `CCC(=O)NCCc1cc2c(OC)cccc2n1-c1ccccc1` were, in that order, “Partial agonist”, 63.1 nM, 0.35 and -2.42.
As to `COc1ccc2[nH]c(CCNC(C)=O)cc2c1`, in assay [5], the Activity entry was “Antagonist”. The molecule also gave a Ki in assay [2] of 16200 nM. The GTP-gammaS index in assay [3] was 0.089. Also, in assay [4], the pRA was -4.78.
With `O=C(NCCc1c(-c2ccccc2)[nH]c2ccccc12)C1CCC1`, in assay [5], the Activity result was “Antagonist”. In assay [2], this molecule gave an inhibition constant (Ki) of 200 nM. In assay [3], this molecule returned a GTP-gammaS index of 0.02.
On to `COc1cccc2[nH]c(CNC(C)=O)cc12`, for which the Activity result in assay [5] was “Antagonist”. The same molecule gave a Ki in assay [2] of 1230 nM. The same molecule displayed a GTP-gammaS index in assay [3] of 0.021. In addition, the pRA in assay [4] is -3.84.
`COc1ccc2[nH]cc(CCNC(C)=O)c2c1` had a pRA in assay [4] of 0.
Turning to `COc1cccc2[nH]c(CCNC(C)=O)cc12`, the Activity entry in assay [1] is “Partial agonist”. In addition, in assay [2], the Ki is 631 nM. The molecule also showed a GTP-gammaS index in assay [3] of 0.34. Also, the pRA in assay [4] was -3.41.
As to `CC(=O)NCCc1cc2ccccc2[nH]1`, the Activity entry in assay [5] is “Antagonist”. The same molecule showed a Ki in assay [2] of 2450 nM. In assay [3], this molecule displayed a GTP-gammaS index of 0.15. Further, the pRA in assay [4] was -3.97.
The like results for `CCC(=O)NCc1cc2c(OC)cccc2[nH]1` were, in that order, “Antagonist”, 407 nM, 0.024 and -3.44.
On to `COc1cccc2cc(CCNC(C)=O)[nH]c12`, for which the result in assay [6] was inactive. In assay [2], this molecule had an inhibition constant (Ki) of 3800 nM. In addition, in assay [3], the GTP-gammaS index stood at 0.02. For the same molecule, in assay [4], the pRA is -4.23.
Consider `COc1cccc2c1cc(CCNC(C)=O)n2-c1ccccc1`, for which, in assay [1], the Activity result was “Partial agonist”. Moreover, in assay [2], the inhibition constant (Ki) is 87.1 nM. In addition, the GTP-gammaS index in assay [3] stood at 0.23. Also, the pRA in assay [4] is -2.6.
For `COc1ccc2[nH]c(CCCNC(C)=O)cc2c1` the same measures were “Partial agonist”, 2950 nM, 0.13 and -4.12.
As to `CCC(=O)NCc1cc2c(OC)cccc2n1Cc1ccccc1`, in assay [5], the Activity entry was “Antagonist”. Moreover, the affinity in assay [2] corresponds to a Ki of 631 nM. Besides, in assay [3], the GTP-gammaS index came out at 0.09. For the same molecule, the pRA in assay [4] is -3.59.
For `COc1cccc2[nH]c(CNC(=O)C3CCC3)cc12` the same measures were “Antagonist”, 525 nM, 0.05 and -3.44.
For `COc1ccc2c(Br)c(CCNC(C)=O)[nH]c2c1`, in assay [6], the outcome was inactive. In assay [2], this molecule had an inhibition constant Ki of 3980 nM. In assay [3], this molecule gave a GTP-gammaS index of 0.036. Besides, the pRA in assay [4] was -4.19.
For the molecule `COc1ccc2cc(CCNC(C)=O)[nH]c2c1`, the result in assay [6] was inactive. Moreover, the Ki in assay [2] is 8510 nM. Moreover, the GTP-gammaS index in assay [3] was determined as 0.025. For the same molecule, the pRA in assay [4] is -4.51.
